From paper PMC3155308 (The EMBO Journal, 2011)
Where no end group is shown, it is not given here.

Assays:
[1] = test system: myosin-X MyTH4–FERM cassette / microtubules; experiment: Competition microtubule co-sedimentation of MyTH4–FERM cassette; assay type: binding, human; settings: Myo-X 4 μM; integrin β5 peptide 0, 4, 20 and 40 μM; three independent measurements
[2] = test system: myosin-X MyTH4–FERM cassette; experiment: Pull-down with GST-fused integrin β5 cytoplasmic tail; assay type: binding, human; settings: GST-fused integrin β5 (743–799), Myo-X 10 μM
In short: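 MyTH4–FERM cassette (10 μM) was pulled down on glutathione-Sepharose at 4°C by GST-fused human integrin β5 cytoplasmic tail (743–799), with DCC P3 peptide at 0, 10, 50 or 100 μM. Eluates were run on SDS–PAGE. Bound cassette was expressed relative to the no-DCC sample, from three independent measurements.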

- interference with microtubule binding by integrin β5 [1]: interfere with microtubule binding
- binding of integrin β5 cytoplasmic peptide [2]: showed binding
Substance: integrin β5 cytoplasmic peptide: integrin β5 cytoplasmic tail (residues 743–799) ({GST}-KLLVTIHDRREFAKFQSERSRARYEMASNPLYRKPISTHTVDFTFNKFNKSYNGTVD; not fully specified)
